Screening data from PubChem BioAssay.
HKDC1 inhibitor = blocks human hexokinase HKDC1 activity. inhibition, % at 20 µM. AID 493160. recombinant HKDC1, G6PDH/diaphorase resazurin coupled fluorescence. Q2TB90. 0.16% of 340,000 active;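 active = inhibition above about 35% when tested at 20 µM, limit read from the data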
Target sequence (Q2TB90 whole entry, looked up): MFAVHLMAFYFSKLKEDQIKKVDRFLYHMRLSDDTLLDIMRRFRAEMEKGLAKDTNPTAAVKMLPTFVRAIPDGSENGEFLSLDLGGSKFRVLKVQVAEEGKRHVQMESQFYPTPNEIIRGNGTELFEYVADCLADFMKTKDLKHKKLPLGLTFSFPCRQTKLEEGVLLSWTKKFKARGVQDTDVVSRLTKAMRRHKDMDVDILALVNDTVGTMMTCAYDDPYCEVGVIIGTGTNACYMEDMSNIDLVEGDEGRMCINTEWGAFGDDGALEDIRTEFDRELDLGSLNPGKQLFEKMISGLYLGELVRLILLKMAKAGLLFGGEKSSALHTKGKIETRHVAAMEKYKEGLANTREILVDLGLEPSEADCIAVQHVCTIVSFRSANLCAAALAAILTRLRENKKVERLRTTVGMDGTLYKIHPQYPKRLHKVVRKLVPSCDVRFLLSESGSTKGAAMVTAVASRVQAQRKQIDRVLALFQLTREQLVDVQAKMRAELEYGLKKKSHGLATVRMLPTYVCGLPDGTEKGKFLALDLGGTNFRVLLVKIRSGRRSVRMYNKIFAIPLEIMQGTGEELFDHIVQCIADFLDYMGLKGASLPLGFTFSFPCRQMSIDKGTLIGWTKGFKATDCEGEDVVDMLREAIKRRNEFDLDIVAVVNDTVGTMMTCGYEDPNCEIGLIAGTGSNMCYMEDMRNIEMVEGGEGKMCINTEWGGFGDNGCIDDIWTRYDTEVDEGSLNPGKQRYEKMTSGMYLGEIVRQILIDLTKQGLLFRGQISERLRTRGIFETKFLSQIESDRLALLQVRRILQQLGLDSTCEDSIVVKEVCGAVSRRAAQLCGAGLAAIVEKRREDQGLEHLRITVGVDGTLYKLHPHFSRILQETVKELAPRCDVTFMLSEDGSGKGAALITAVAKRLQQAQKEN
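Test system: recombinant HKDC1 (HK5) hexokinase enzyme, produced in-house; Amount: enzyme 5 µg/mL final; Buffer or medium: Tris pH 8.0 buffer with MgCl2, Tween-20, BSA, BME; Reagent: glucose and ATP substrates; Doses: 20 µM test compound, 1% DMSO; Incubation: 90 min reaction incubation at room temperature, dark; Detection: resorufin fluorescence at 613 nm.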
Scp1 inh = Scp-1 (human) phosphatase inhibition; Q9GZU7; Recombinant Scp1, phosphopeptide, malachite green phosphate absorbance; inhibition, % at 20 µM; 0.88% of 340,000 active;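 active = inhibition above about 50% at 20 µM, limit read from the data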
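Material – SCP-1 phosphatase catalytic domain, residues 76-261 · Buffer or medium – Acidic Tris acetate buffer with magnesium and detergent · Also added – Phospho 17-mer peptide substrate · Compound – single 20 µM dose, 1% DMSO · Times – 45 min room-temperature reaction, 5 min colour, 30 min stabiliser · Technique – Phosphate-binding colour reagent, absorbance read at 630 nm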
LMPTP inh = LMPTP (human) inhibition; AID 651560; P24666; recombinant LMPTP-A, OMFP fluorogenic substrate, fluorescence intensity; 0.22% of 360,000 active; inhibition, % at 20 µM;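 active = compounds that cut the enzyme signal by at least half of the control window in the single-dose screen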
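Test system: LMPTP-A phosphatase enzyme; input: 0.625 nM LMPTP-A final; reagent: OMFP substrate, 400 µM final; compound dosing: 20 µM single dose, 3% DMSO; incubation: 50 min dark incubation at room temperature; measured by: endpoint fluorescence intensity from OMFP dephosphorylation; measure: % inhibition relative to no-enzyme and uninhibited control wells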
DNMT1 inh = DNMT1 (human) enzyme inhibition; P26358; DNMT1 molecular beacon, Hinp1I cleavage, fluorescence; inhibition (reported as % activation of signal), % at 10 µM; 0.83% of 360,000 active; AID 588458; in the data active = inhibition above about 50%
STEP block = blocks human striatal-enriched tyrosine phosphatase; P54829; recombinant STEP, OMFP fluorogenic substrate, fluorescence; inhibition, % at 20 µM; 0.25% of 360,000 active; AID 588621;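 active = inhibition at 20 µM, scaled per plate between control wells, above about 37%, limit read from the data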
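System: STEP (striatal-enriched tyrosine phosphatase) enzyme, cell-free; medium: Bis-Tris pH 6.0 buffer with DTT, detergent; dosing: 20 µM, 1% DMSO; times: reaction 20 min, ambient temperature; detection: fluorescence, 480/540 nm; read-out basis: normalized % inhibition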
SUMO1-SIM PPI = SUMO1-SIM interaction modulation; P63165; 0.33% of 360,000 active; AID 602429; SUMO1 binding to a labelled peptide, TR-FRET, 1 h; inhibition, % at 20 µM; in the data active = inhibition above about 37%
Hits are given with their value; i = inactive; nt = not tested or not shown. An excerpt weighted towards active compounds, which were near 1.8% of everything screened.

SMILES	HKDC1 inhibitor	Scp1 inh	LMPTP inh	DNMT1 inh	STEP block	SUMO1-SIM PPI
N=C1/C(=C/c2ccc(-c3cccc(C(=O)O)c3)o2)C(=O)N=C2SC=C(c3ccccc3)N12	i	68	89	100	64	46
CC(C)[C@H](NC(=O)OCc1ccccc1)C(=O)OCC(=O)NCc1ccco1	i	59	i	i	i	i
S=c1[nH]nc(-c2cc(-c3ccccc3)n[nH]2)n1/N=C/c1ccc(Br)s1	i	i	i	i	i	61
N#Cc1cccc(N=c2ssnc2Cl)c1	i	i	nt	nt	nt	nt
C/C(=N/NC(=O)c1cc2ccccc2cc1O)C1C(=O)c2ccccc2C1=O	i	i	66	i	i	i
COc1cccc(CCC(=O)N2CCC(n3nccc3NC(=O)CC(C)C)CC2)c1	i	i	i	i	i	102
Cc1[nH]c2ccc(C(=O)OCC(=O)Nc3cccc(S(N)(=O)=O)c3)cc2c1C	i	i	i	i	i	60
CC(=O)N1C[C@H]2CON(C)[C@H]2C[C@H]1c1ccccc1	nt	nt	i	i	i	i
Cc1cccc(C)c1OCc1nc2ccccc2c(=O)n1/N=C/c1ccc(OCC(=O)O)cc1	i	i	i	i	i	i
COc1ccc(C(=O)Nc2ccc(C(=O)Nc3nccs3)cc2)cc1[N+](=O)[O-]	i	i	i	i	i	54
C/C(=N\NC(=S)Nc1cc(S(=O)(=O)N2CCOCC2)ccc1Cl)c1ccccc1F	i	i	i	i	i	i
O=c1[nH]c2cc(O)ccc2c2ccccc12	nt	nt	i	i	i	i
COc1ccc(C(=O)C[N+]2(C)CCOCC2)cc1	i	101	i	i	i	i
O=C(COc1ccccc1Cl)Nc1cc(NC(=O)COc2ccccc2Cl)cc(C(=O)O)c1	i	73	i	i	i	i
N#Cc1ccc(CSc2nnc(NC(=O)c3ccc(=O)[nH]c3)s2)cc1	i	i	i	i	i	i
Cc1ccc(Nc2cc(C)c3c(O)cccc3n2)cc1C	i	i	67	i	i	i
O=C(O)CN1CCNCCN(CC(=O)O)CCNCC1	i	i	i	i	i	59
O=C(O)c1ccc(N=Nc2c(O)[nH]c3cc(Cl)ccc23)cc1	i	56	i	i	i	i
Cc1ccc(S(=O)(=O)CC(=O)c2cc3cccc(C)c3oc2=O)cc1	i	i	i	i	i	i
Cc1ccc(S(=O)(=O)/N=C2/NC(=O)/C(=C\c3ccco3)S2)cc1	i	i	i	i	i	i
Cc1ccc(NC(=S)NC(=O)CC2CC(C)(C)OC2=O)cc1 (centres undefined)	i	i	i	i	i	i
C=CCn1c(SCC(=O)NCC2CCCO2)nc2scc(-c3ccccc3)c2c1=O (centres undefined)	i	i	i	i	i	i
N#Cc1c(NC(=O)CSc2nnc(-c3ccccc3)o2)sc2c1CCCC2	i	i	77	i	i	i
Cc1nnc(-c2cccc(Br)c2)c2cn(-c3ccccc3Cl)nc12	i	i	i	i	i	i
COC(=O)c1sc(NC(=O)c2cc(-c3ccccc3)nc3ccccc23)c(C#N)c1C	i	i	i	i	91	i
COc1ccc(NC(=O)CN2C(=O)COc3ccc(S(=O)(=O)N4CCCCC4)cc32)c(OC)c1	i	i	i	i	i	i
CN(C)c1ccc(/C=N/NC(=O)C2COc3ccccc3O2)o1 (centres undefined)	i	i	i	i	i	i
O=C(COc1ccccc1[N+](=O)[O-])Nc1ccc2oc(=O)ccc2c1	i	i	i	i	i	i
COCCOC(=O)N1CCCCC1c1cc(C(=O)NCc2ccc(Cl)c(Cl)c2)no1 (centres undefined)	nt	nt	i	i	i	i
CCOc1ccc(S(=O)(=O)NCc2ccccc2)cc1C(N)=O	i	i	i	i	i	i
